Test results published in ChEMBL document CHEMBL3608260 (Bioorg Med Chem Lett, 2015).
Non-standard residues stand in square brackets, D forms with d. Residues, ends and D or L forms follow the SMILES beside them. *: point of attachment. OBzl(3,5-(CF3)2) = FC(F)(F)c1cc(CO*)cc(C(F)(F)F)c1; Phe(4-Cl) = N[C@@H](Cc1ccc(Cl)cc1)C(=O)O; Phe(4-F) = N[C@@H](Cc1ccc(F)cc1)C(=O)O; Nle = CCCC[C@H](N)C(=O)O; βAla = NCCC(=O)O

Legend:
[1] = target: Substance-P receptor (Cavia porcellus) (UniProt P30547); assay: Antagonist activity at NK1 receptor in guinea pig ileum assessed as inhibition of substance P-induced muscle contraction in presence of naloxone; format: tissue-based
[2] = Selectivity ratio of Ki for rat mu opioid receptor to Ki for human delta opioid receptor
[3] = target: T1, Delta-type opioid receptor (Homo sapiens, UniProt P41143); assay: Agonist activity at human delta opioid receptor transfected in HN9.10 cells by [35S]GTPgammaS binding assay; format: functional, cell-based
Summary of the method: (§1)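 Membranes from transfected HN9.10 cells constitutively expressing human DOR or rat MOR. EC50 comes from non-linear regression of at least two independent experiments in duplicate. Emax = [Total bound − Basal]/[Basal − Non-specific] × 100.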

[4] = target: Mu-type opioid receptor (Rattus norvegicus) (UniProt P33535); assay: (§2) Agonist activity at rat mu opioid receptor transfected in HN9.10 cells by [35S]GTPgammaS binding assay; format: functional, cell-based; summary of the method: as §1
Mu-type opioid receptor [5] = target: Mu-type opioid receptor (Rattus norvegicus, UniProt P33535); assay: as §2; format: functional, cell-based; summary of the method: as §1
[6] = target: Delta-type opioid receptor (Mus musculus) (UniProt P32300); assay: Agonist activity at delta opioid receptor in mouse vas deferens assessed as inhibition of electrically-stimulated muscle contraction at 1 uM relative to control
[7] = target: Mu-type opioid receptor (Cavia porcellus) (UniProt P97266); assay: Agonist activity at mu opioid receptor in guinea pig ileum assessed as inhibition of electrically-stimulated muscle contraction at 1 uM relative to control; format: tissue-based
Substance-P receptor = Substance-P receptor (Rattus norvegicus, UniProt P14600); assay: Displacement of [3H]-substance P from rat NK1 receptor transfected in CHO cells; format: cell-based
[8] = Ratio of Ki for rat NK1 receptor to Ki for human NK1 receptor
[9] = target: T1, Delta-type opioid receptor; assay: Displacement of [3H]-DPDPE from human delta opioid receptor transfected in HN9.10 cells; format: cell-based
[10] = target: Delta-type opioid receptor (Mus musculus, UniProt P32300); assay: Agonist activity at delta opioid receptor in mouse vas deferens assessed as inhibition of electrically-stimulated muscle contraction
Summary of the method: (§3)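 Electrically stimulated isolated tissue (mouse vas deferens or guinea pig ileum).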

Mu-type opioid receptor [11] = target: Mu-type opioid receptor (Cavia porcellus, UniProt P97266); assay: Agonist activity at mu opioid receptor in guinea pig ileum assessed as inhibition of electrically-stimulated muscle contraction; format: tissue-based; summary of the method: as §3
Mu-type opioid receptor (Cavia porcellus, UniProt P97266), sequence (P97266 whole entry): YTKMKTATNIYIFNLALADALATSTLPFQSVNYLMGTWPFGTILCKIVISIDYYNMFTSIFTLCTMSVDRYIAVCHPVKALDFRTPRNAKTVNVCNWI

Mu-type opioid receptor (Rattus norvegicus), sequence (P33535 whole entry): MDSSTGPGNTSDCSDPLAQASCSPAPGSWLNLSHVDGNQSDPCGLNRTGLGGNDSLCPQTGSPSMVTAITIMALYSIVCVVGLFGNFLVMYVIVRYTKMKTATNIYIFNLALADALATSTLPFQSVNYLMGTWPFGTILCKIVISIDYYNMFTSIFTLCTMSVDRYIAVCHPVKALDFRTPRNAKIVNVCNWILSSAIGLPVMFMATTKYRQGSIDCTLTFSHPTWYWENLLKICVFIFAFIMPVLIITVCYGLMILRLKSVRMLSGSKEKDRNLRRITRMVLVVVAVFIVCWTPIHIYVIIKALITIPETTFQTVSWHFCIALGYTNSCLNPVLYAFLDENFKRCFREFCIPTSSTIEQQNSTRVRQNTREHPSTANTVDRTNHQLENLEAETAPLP
Substance-P receptor (Cavia porcellus), sequence (P30547 whole entry): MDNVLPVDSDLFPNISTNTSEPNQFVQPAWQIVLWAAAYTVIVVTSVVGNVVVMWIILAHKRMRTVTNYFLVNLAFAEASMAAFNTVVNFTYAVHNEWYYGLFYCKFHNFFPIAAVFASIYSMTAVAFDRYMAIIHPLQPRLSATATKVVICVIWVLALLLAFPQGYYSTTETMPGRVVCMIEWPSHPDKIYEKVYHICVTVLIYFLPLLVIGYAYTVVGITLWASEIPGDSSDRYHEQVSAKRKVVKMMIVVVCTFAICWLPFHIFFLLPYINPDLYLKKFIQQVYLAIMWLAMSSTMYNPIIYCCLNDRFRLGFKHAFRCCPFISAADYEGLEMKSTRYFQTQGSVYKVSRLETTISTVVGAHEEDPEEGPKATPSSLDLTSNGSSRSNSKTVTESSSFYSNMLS
T1 sequence (P41143 whole entry): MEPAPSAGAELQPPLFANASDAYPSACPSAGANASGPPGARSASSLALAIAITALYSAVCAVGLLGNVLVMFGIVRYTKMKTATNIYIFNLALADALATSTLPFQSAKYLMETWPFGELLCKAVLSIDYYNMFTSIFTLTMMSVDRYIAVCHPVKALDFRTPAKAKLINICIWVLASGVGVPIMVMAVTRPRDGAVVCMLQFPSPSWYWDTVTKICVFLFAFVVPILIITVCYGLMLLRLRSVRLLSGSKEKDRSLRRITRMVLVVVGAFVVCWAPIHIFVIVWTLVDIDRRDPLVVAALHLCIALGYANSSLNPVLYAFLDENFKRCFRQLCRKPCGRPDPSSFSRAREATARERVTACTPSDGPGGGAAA
Substance-P receptor, sequence (P14600 whole entry): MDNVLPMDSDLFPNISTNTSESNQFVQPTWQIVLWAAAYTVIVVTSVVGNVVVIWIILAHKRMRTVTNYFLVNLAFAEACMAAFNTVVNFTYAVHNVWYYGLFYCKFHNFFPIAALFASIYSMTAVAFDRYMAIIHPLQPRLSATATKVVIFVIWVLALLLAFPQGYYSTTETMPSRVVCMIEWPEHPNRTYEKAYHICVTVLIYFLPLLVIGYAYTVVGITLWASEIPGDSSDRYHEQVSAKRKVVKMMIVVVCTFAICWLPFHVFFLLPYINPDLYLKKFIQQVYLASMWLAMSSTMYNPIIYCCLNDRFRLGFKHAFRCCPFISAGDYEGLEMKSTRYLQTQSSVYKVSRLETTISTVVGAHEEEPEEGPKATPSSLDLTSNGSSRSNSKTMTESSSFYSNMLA
Delta-type opioid receptor (Mus musculus, UniProt P32300), sequence (P32300 whole entry): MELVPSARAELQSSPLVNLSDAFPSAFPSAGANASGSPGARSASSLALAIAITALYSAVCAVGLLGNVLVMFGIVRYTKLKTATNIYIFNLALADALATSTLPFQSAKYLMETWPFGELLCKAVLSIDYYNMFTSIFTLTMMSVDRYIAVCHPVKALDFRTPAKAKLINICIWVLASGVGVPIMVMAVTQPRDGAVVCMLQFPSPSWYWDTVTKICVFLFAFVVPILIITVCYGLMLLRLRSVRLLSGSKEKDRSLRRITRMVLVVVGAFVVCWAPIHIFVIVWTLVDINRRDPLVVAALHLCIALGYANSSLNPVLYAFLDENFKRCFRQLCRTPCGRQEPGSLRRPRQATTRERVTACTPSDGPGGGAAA
Mu-type opioid receptor (Cavia porcellus), sequence (P97266 whole entry): as the sequence (P97266 whole entry) above
Mu-type opioid receptor (Rattus norvegicus, UniProt P33535), sequence (P33535 whole entry): as the sequence (P33535 whole entry) above
Delta-type opioid receptor (Mus musculus), sequence (P32300 whole entry): as the sequence (P32300 whole entry) above

Structure (SMILES) | Ke [1] | Emax [3] | Emax [4] | Ki (Substance-P receptor) | also measured
C[C@@H](NC(=O)[C@@H](N)Cc1ccc(O)cc1)C(=O)NCC(=O)N[C@@H](Cc1ccc(F)cc1)C(=O)NCC(=O)N[C@@H](Cc1c[nH]c2ccccc12)C(=O)OCc1cc(C(F)(F)F)cc(C(F)(F)F)c1 (H-Y[dA]G[Phe(4-F)]GW-{OBzl(3,5-(CF3)2)}) | 10 nM | – | – | – | –
CCCC[C@H](NC(=O)[C@H](Cc1ccccc1)NC(=O)CNC(=O)[C@@H](C)NC(=O)[C@@H](N)Cc1ccc(O)cc1)C(=O)N[C@@H](Cc1c[nH]c2ccccc12)C(=O)OCc1cc(C(F)(F)F)cc(C(F)(F)F)c1 (H-Y[dA]GF[Nle]W-{OBzl(3,5-(CF3)2)}) | 13 nM | – | – | – | –
C[C@@H](NC(=O)[C@@H](N)Cc1ccc(O)cc1)C(=O)N[C@@H](Cc1c[nH]c2ccccc12)C(=O)OCc1cc(C(F)(F)F)cc(C(F)(F)F)c1 | 49 nM | 36% | 26% | 2.9 nM | Ratio Ki [2]: 1.8; EC50 (Mu-type opioid receptor [5]): 170 nM; inhibition [6]: 5.5%; inhibition [7]: 3.3%; Ratio Ki [8]: 730
Cc1cc(O)cc(C)c1C[C@H](N)C(=O)N[C@H](C)C(=O)N[C@@H](Cc1c[nH]c2ccccc12)C(=O)NCc1cc(C(F)(F)F)cc(C(F)(F)F)c1 | 22 nM | 50% | – | – | –
C[C@@H](NC(=O)[C@@H](N)Cc1ccc(O)cc1)C(=O)NCC(=O)N[C@@H](Cc1ccc(F)cc1)C(=O)OCc1cc(C(F)(F)F)cc(C(F)(F)F)c1 | 52 nM | 78% | 58% | 230 nM | Ki [9]: 56 nM; EC50 [3]: 6.7 nM; IC50 [10]: 180 nM; IC50 (Mu-type opioid receptor [11]): 210 nM
C[C@@H](NC(=O)[C@@H](N)Cc1ccc(O)cc1)C(=O)NCC(=O)N[C@@H](Cc1c[nH]c2ccccc12)C(=O)OCc1cc(C(F)(F)F)cc(C(F)(F)F)c1 (H-Y[dA]GW-{OBzl(3,5-(CF3)2)}) | 5 nM | 33% | 34% | 15 nM | Ki [9]: 310 nM; Ratio Ki [2]: 0.16; Ratio Ki [8]: 500; IC50 (Mu-type opioid receptor [11]): 840 nM
C[C@@H](NC(=O)[C@@H](N)Cc1ccc(O)cc1)C(=O)NCC(=O)N[C@@H](Cc1ccccc1)C(=O)N[C@@H](Cc1c[nH]c2ccccc12)C(=O)OCc1cc(C(F)(F)F)cc(C(F)(F)F)c1 (H-Y[dA]GFW-{OBzl(3,5-(CF3)2)}) | 38 nM | – | 14% | – | –
C[C@@H](NC(=O)[C@@H](N)Cc1ccc(O)cc1)C(=O)NCC(=O)N[C@@H](Cc1ccc(Cl)cc1)C(=O)NCC(=O)N[C@@H](Cc1c[nH]c2ccccc12)C(=O)OCc1cc(C(F)(F)F)cc(C(F)(F)F)c1 (H-Y[dA]G[Phe(4-Cl)]GW-{OBzl(3,5-(CF3)2)}) | 30 nM | – | – | – | –
Cc1cc(O)cc(C)c1C[C@H](N)C(=O)N[C@H](C)C(=O)N[C@@H](Cc1c[nH]c2ccccc12)C(=O)OCc1cc(C(F)(F)F)cc(C(F)(F)F)c1 | 110 nM | – | – | – | EC50 [3]: 12 nM
C[C@@H](NC(=O)[C@@H](N)Cc1ccc(O)cc1)C(=O)NCC(=O)N[C@@H](Cc1ccccc1)C(=O)NCCC(=O)N[C@@H](Cc1c[nH]c2ccccc12)C(=O)OCc1cc(C(F)(F)F)cc(C(F)(F)F)c1 (H-Y[dA]GF[βAla]W-{OBzl(3,5-(CF3)2)}) | 250 nM | – | – | – | IC50 [10]: 13 nM
